According to ChEMBL document CHEMBL1138813, “Synthesis and antiviral activity of 3-formyl- and 3-cyano-2,5,6-trichloroindole nucleoside derivatives” (J Med Chem, 2004):

How the values were obtained:
[1] = Inhibitory concentration required against herpes simplex virus type-1 (HSV-1) expressed in BSC-1 cells was determined by ELISA assay; assay type: functional, cell-based, Cercopithecidae
Procedure, shortened: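 BSC-1 cells, 10 000 per well in MEM(E) plus 10% calf serum, incubated overnight at 37 °C. Drug added in quadruplicate with HSV-1 KOS strain at 100 pfu/well, then 3 days at 37 °C. […] Acyclovir as positive control.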

HFF [2] = test: Inhibitory concentration required against human cytomegalovirus (HCMV) expressed in HFF cells was determined by plaque reduction assay; assay type: functional, cell-based
Procedure, shortened: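 HFF cells in 24-well dishes infected with about 100 pfu/cm² of HCMV Towne strain. After adsorption, compound (10 mg/mL DMSO stock diluted in medium) added to duplicate wells at four to eight concentrations. Incubated 7–10 days at 37 °C, then fixed and crystal violet stained; plaques counted microscopically. % plaque reduction vs drug-free wells; IC50 by log-linear regression. GCV as positive control.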

HFF [3] = test: Cytotoxicity produced in stationary HFF cells was determined by microscopic inspection of uninfected cells; assay type: functional, cell-based; conditions: Homo sapiens
Procedure, shortened: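 Stationary HFF cells in MEM with 10% fetal bovine serum, in plaque-assay plates. Visual cytotoxicity scored microscopically in duplicate wells on cells not affected by virus, at the time of HCMV plaque enumeration (after 7–10 days at 37 °C). IC50 from linear portion of regression of % inhibition against log10 drug concentration.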

[4] = Cytotoxicity against KB cells was determined by crystal violet staining and spectrophotometric quantitation of dye eluted from stained cells; assay type: functional, cell-based; conditions: Homo sapiens
Procedure, shortened: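 KB cells seeded at 3000–5000 per well, incubated overnight at 37 °C, then compound added in quadruplicate at six to eight concentrations. After 48 h at 37 °C in CO₂ (two population doublings), cells were fixed in 95% ethanol and stained with 0.1% crystal violet. Dye eluted with acidified ethanol, read at 570 nm. IC50 from linear regression of % inhibition vs log10 concentration.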

Structure (SMILES)	IC50 [1] [µM]	IC50 (HFF [2]) [µM]	IC50 (HFF [3]) [µM]	IC50 [4] [µM]
N/C(=N\O)c1c(Br)n(C2O[C@H](CO)[C@@H](O)C2O)c2cc(Cl)c(Cl)cc12 (single isomer, unassigned)	> 100	0.41	> 100	35
COC(=O)N/N=C/c1c(Cl)n(C2O[C@H](CO)[C@@H](O)[C@H]2O)c2cc(Cl)c(Cl)cc12 (some centres not stated)	30	1.7	32	20
OC[C@H]1O[C@@H](n2c(Br)nc3cc(Cl)c(Cl)cc32)C(O)[C@@H]1O (single isomer, unassigned)	130	–	–	> 100
NC(=O)c1c(Cl)n(C2O[C@H](CO)[C@@H](O)C2O)c2cc(Cl)c(Cl)cc12 (single isomer, unassigned)	40	2	45	45
N/C(=N\O)c1c(Cl)n(C2O[C@H](CO)[C@@H](O)C2O)c2cc(Cl)c(Cl)cc12 (single isomer, unassigned)	70	0.3	100	> 100
OC[C@H]1O[C@@H](n2c(Cl)nc3cc(Cl)c(Cl)cc32)C(O)[C@@H]1O (single isomer, unassigned)	102	–	–	210
Nc1nc2c(ncn2COC(CO)CO)c(=O)[nH]1 [GANCICLOVIR]	3.5	–	> 100	> 100
O=Cc1c(Cl)n(C2O[C@H](CO)[C@@H](O)C2O)c2cc(Cl)c(Cl)cc12 (single isomer, unassigned)	40	0.23	–	45
CO/N=C/c1c(Cl)n(C2O[C@H](CO)[C@@H](O)C2O)c2cc(Cl)c(Cl)cc12 (single isomer, unassigned)	15	40	32	70
N#Cc1c(Cl)n(C2O[C@H](CO)[C@@H](O)C2O)c2cc(Cl)c(Cl)cc12 (single isomer, unassigned)	15	0.55	–	65

Continued, in another order:

IC50 [1] [µM]	Structure (SMILES)	IC50 (HFF [2]) [µM]	IC50 (HFF [3]) [µM]	IC50 [4] [µM]
70	COC(=N)c1c(Cl)n(C2O[C@H](CO)[C@@H](O)C2O)c2cc(Cl)c(Cl)cc12 (single isomer, unassigned)	0.36	100	50
5	OC[C@H]1OC(n2c(Cl)c(/C=N/O)c3cc(Cl)c(Cl)cc32)C(O)[C@@H]1O (single isomer, unassigned)	3.9	20	25
> 100	N/C(S)=N/N=C/c1c(Cl)n(C2O[C@H](CO)[C@@H](O)[C@H]2O)c2cc(Cl)c(Cl)cc12 (some centres not stated)	2.2	100	65
> 100	NC(=O)N/N=C/c1c(Cl)n(C2O[C@H](CO)[C@@H](O)[C@H]2O)c2cc(Cl)c(Cl)cc12 (some centres not stated)	3	100	> 100
15	CN(C)/N=C/c1c(Cl)n(C2O[C@H](CO)[C@@H](O)C2O)c2cc(Cl)c(Cl)cc12 (single isomer, unassigned)	0.27	32	70
30	CC(=O)N/N=C/c1c(Cl)n(C2O[C@H](CO)[C@@H](O)C2O)c2cc(Cl)c(Cl)cc12 (single isomer, unassigned)	1.7	32	9
